# High-throughput results from PubChem BioAssay.
# In the library only some 1.7% were active in any assay of this set; here they are far more common.
# LMPTP inh – blocks human LMPTP phosphatase | inhibition, % at 20 µM | AID 651560 | 0.22% of 360,000 active | recombinant LMPTP-A, OMFP fluorogenic substrate, fluorescence intensity | P24666;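 active = compounds that cut the enzyme signal by at least half of the control window in the single-dose screen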;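 also: plate controls were DMSO wells with enzyme plus substrate for no effect and substrate without enzyme for full effect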
# Target sequence (P24666 whole entry, looked up): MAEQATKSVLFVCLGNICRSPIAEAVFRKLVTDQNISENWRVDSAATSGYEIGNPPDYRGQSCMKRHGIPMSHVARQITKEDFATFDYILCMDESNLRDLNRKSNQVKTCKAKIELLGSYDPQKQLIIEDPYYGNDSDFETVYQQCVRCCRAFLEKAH
#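 Test system: LMPTP-A, protein tyrosine phosphatase of low molecular weight; Input: 0.625 nM enzyme; Incubation: 50 min dark incubation at room temperature; Signal: endpoint fluorescence intensity from OMFP dephosphorylation; Read-out basis: % inhibition versus control wells.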
# DNMT1 inh – DNMT1 (human) enzyme inhibition; inhibition (reported as % activation of signal), % at 10 µM; P26358; 0.83% of 360,000 active; DNMT1 molecular beacon, Hinp1I cleavage, fluorescence; in the data active = inhibition above about 50%
# Scp-1 inhibitor – Scp-1 (human) phosphatase inhibition. Q9GZU7. Recombinant Scp1, phosphopeptide, malachite green phosphate absorbance. inhibition, % at 20 µM. 0.88% of 340,000 active;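 active = inhibition above about 50% at 20 µM, limit read from the data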;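 also: plate controls were DMSO wells with enzyme for no effect and wells lacking enzyme for full effect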
# Target sequence (Q9GZU7 76-261 limits assumed): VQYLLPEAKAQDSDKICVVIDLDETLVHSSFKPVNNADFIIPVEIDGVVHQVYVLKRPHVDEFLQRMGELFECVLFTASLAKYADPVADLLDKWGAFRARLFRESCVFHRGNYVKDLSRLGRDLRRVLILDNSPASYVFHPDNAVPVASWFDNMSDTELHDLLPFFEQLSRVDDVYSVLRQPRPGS
#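 Material: truncated SCP-1 phosphatase (76-261aa) / Buffer or medium: 50 mM Tris acetate pH 5.5, 0.005% Tween-20, 10 mM MgCl2 / Compound dosing: one concentration, 20 µM, with 1.0% DMSO / Incubation: 45 min room-temperature reaction, 5 min colour, 30 min stabiliser / Detection: colorimetric free-phosphate detection, absorbance 630 nm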
# STEP inh – STEP (human) phosphatase inhibition; 0.25% of 360,000 active; P54829; AID 588621; recombinant STEP, OMFP fluorogenic substrate, fluorescence; inhibition, % at 20 µM;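 active = inhibition at 20 µM, scaled per plate between control wells, above about 37%, limit read from the data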;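 also: 0% = DMSO with enzyme and substrate and 100% = substrate only without enzyme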
#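 Assay system: isolated STEP enzyme / Timing: 20 min at room temperature, dark / Doses: 20 µM, 1% DMSO / Technique: fluorescence intensity, excitation 480 nm, emission 540 nm / Reagent: fluorogenic phosphatase substrate OMFP at 25 µM final / Measure: percent inhibition scaled to no-enzyme and uninhibited-enzyme controls, plate-pattern corrected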
# SUMO1-SIM PPI – alters human SUMO1 binding to SIM partners. 0.33% of 360,000 active. SUMO1 binding to a labelled peptide, TR-FRET, 1 h. inhibition, % at 20 µM. P63165. AID 602429; in the data active = inhibition above about 37%
# Target sequence (P63165 whole entry, looked up): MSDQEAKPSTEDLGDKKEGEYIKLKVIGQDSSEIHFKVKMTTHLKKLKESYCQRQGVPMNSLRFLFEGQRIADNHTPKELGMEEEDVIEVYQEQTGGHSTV
# Scp-1 conf – Scp-1 (human) inhibition, single-dose confirmed; shares compounds with Scp-1 inhibitor; recombinant SCP-1 catalytic domain, phosphate release, malachite green absorbance; inhibition, % at 20 µM; 61% of 2,500 active; AID 540281;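 also: plate controls were DMSO with enzyme for no effect and buffer wells lacking enzyme for full effect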
# Scp-1 MG ctr – colorimetric interference in Scp-1 counter-screen | Colorimetric interference counterscreen, malachite green absorbance 630 nm | apparent inhibition (interference), % at 20 µM | 2,500 tested, under 10 active | shares compounds with Scp-1 inhibitor;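 also: compounds added after enzyme reaction finished so only phosphate colour detection is probed; plate controls were DMSO wells with completed Scp-1 reaction for no effect and substrate wells lacking enzyme for full effect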
# Scp-1 Tm shift – binds human Scp-1, shifting its melting temperature; shares compounds with Scp-1 inhibitor; Recombinant SCP1, Sypro Orange thermal shift Tm; thermal shift relative to vanadate control, % at 40 µM; 25% of 1,500 active;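 active = substances whose mean melting-temperature shift, as a percentage of the reference inhibitor's shift, reaches about 5.3%, limit read from the data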;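 also: 0% = Tm of DMSO wells and 100% = Tm with sodium orthovanadate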
# * marks the source's active call; other numbers are inactive results; · = no result shown.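 The calls were made as follows, unless noted: active = inhibition of at least 30% at 20 µM; inactive = the rest.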
SMILES,LMPTP inh,DNMT1 inh,Scp-1 inhibitor,STEP inh,SUMO1-SIM PPI,Scp-1 conf,Scp-1 MG ctr,Scp-1 Tm shift
Cc1cccc(N2CCN(C(=O)CCCCCn3c(=S)[nH]c4ccc(N5CCOCC5)cc4c3=O)CC2)c1C,4.9,-4.5,82.4*,7.6,-29.6,-12.9,-18.6,·
O=C(Nc1nnc(-c2ccc(Cl)s2)o1)C1CC1,-0.2,-0.7,56.5*,-0.2,-1.8,-26.6,-14.2,·
Fc1ccccc1OCCCn1ccnc1,-0.5,-4.0,-6.2,-5.7,2.5,·,·,·
Cc1cc(C)n2cc(CSc3nnc(-c4ccccc4)o3)nc2n1,-0.9,3.0,79.6*,0.4,-2.5,-5.6,-12.6,·
O=C(NNC(=O)c1ccccc1Br)c1cnccn1,-0.4,7.7,-8.6,-3.3,-3.1,·,·,·
COc1ccc(S(=O)(=O)Nc2ccc3c(c2)C(=O)N([C@H](C)CO)C[C@H](C)[C@@H](CN(C)S(C)(=O)=O)O3)cc1,-2.0,4.2,18.3,-1.2,4.3,·,·,·
C[N+]1(CC2COC3(CCCCC3)O2)CCCC1 (stereo unspecified),-1.8,-1.0,61.4*,-3.1,-1.6,0.2,-1.9,·
O=C(Nc1nnc([C@@H]2C[C@H](O)[C@@H](CO)O2)s1)Nc1cccc2c1CCCC2,-2.0,1.2,·,-1.8,-0.3,·,·,·
CC(=O)c1cccc(NC(=O)Cn2nc(-c3ccc(Cl)cc3)ccc2=O)c1,0.2,0.4,51.2*,-1.9,-0.9,-15.6,-18.3,·
COc1ccc(-c2cc(CCC(=O)N3CCN(c4cc(C)ccc4C)CC3)on2)cc1,6.5,-8.2,9.2,1.6,5.8,·,·,·
Cc1ccc(-n2cnc3c(=O)[nH]cnc32)cc1,-2.0,-2.2,-10.5,-1.1,-2.3,·,·,·
CCOC(=O)NN1C(=O)c2ccccc2NC1(C)C,0.2,0.2,72.4*,-0.9,1.9,-3.8,-7.1,·
CC(C)NC(=O)c1cc2c(=O)n3ccccc3nc2s1,-0.4,-3.0,64.5*,-4.0,5.1,-18.8,-18.9,·
CC[N+]1(CC)CC2CCC(C)(C1)C2(C)C (stereo unspecified),-0.6,0.1,53.4*,-4.3,2.7,88.0*,-17.5,-6.0
CC(C)C[C@@H]1Cc2[nH][nH]c(=O)c2[C@H](c2ccc(Cl)cc2)O1,-1.9,·,·,·,4.1,·,·,·
C[C@H](CO)N1C[C@H](C)[C@@H](CN(C)Cc2ccc(C(=O)O)cc2)Oc2c(NC(=O)c3ccncc3)cccc2C1=O,-1.3,3.1,54.4*,0.4,4.3,11.5,-10.7,·
COc1ccc(OC)c(Cc2nnc(CCC(=O)NCc3nc4ccccc4s3)o2)c1,-0.1,-3.1,62.6*,1.0,3.2,-17.5,-12.8,·
CC1(C(=O)NS(=O)(=O)c2cccc(OC(F)F)c2)CCN1C(=O)c1ccccc1CCc1ccccc1 (stereo unspecified),-1.0,-1.5,·,0.3,4.6,·,·,·
O=C1NC(=Nc2ccccc2)S/C1=C\c1cccs1,31.4,2.0,97.1*,20.6,-1.1,20.1,-13.7,·
CCOc1ccc(C(=O)Nc2cccc(-c3nc4cccnc4o3)c2)cc1Cl,5.9,-1.6,82.5*,2.5,9.6,10.0,-4.3,·
O=C(N/N=C/c1cc([N+](=O)[O-])ccc1O)c1ccc2c(c1)OCCO2,4.3,-3.0,63.9*,5.8,-12.4,48.2*,-5.7,-2.9
O=C(O)c1cc(-c2ccc(/C=N/NC(=S)Nc3ccccc3)o2)ccc1Cl,0.9,17.9,52.2*,1.1,21.6,59.3*,-1.9,12.2*
CCOC(=O)c1c(C)[nH]c(C(=O)OCC(=O)Nc2cc(Cl)ccc2OC)c1C,-2.5,22.5,-2.2,-0.1,-2.4,·,·,·
CCCOC(=O)c1ccc(OCC(O)CN2C(=O)NC(C)(C)C2=O)cc1 (stereo unspecified),0.1,1.0,65.1*,-0.7,-3.0,-7.8,-6.8,·
CCC(=O)c1ccc(OCC(=O)OCC(=O)N2c3ccccc3NC(=O)C2(C)C)cc1,1.2,9.0,9.4,5.1,12.0,·,·,·
SMILES,LMPTP inh,DNMT1 inh,Scp-1 inhibitor,STEP inh,SUMO1-SIM PPI,Scp-1 conf,Scp-1 MG ctr,Scp-1 Tm shift
Oc1[nH]c(N=C2N=c3ccccc3=N2)c2ccccc12,-0.7,-0.8,-9.1,0.4,-20.1,·,·,·
C[n+]1cccc(C(=O)NCC2CCCO2)c1 (stereo unspecified),-3.2,-3.5,59.9*,-0.9,3.9,-8.7,-17.8,·
Cc1cccc2cc(C#N)c(SCC(=O)NCC3CCCO3)nc12 (stereo unspecified),-1.0,5.2,-0.4,1.7,-9.4,·,·,·
CN(C)C(=O)COC(=O)c1ccc(S(=O)(=O)NCc2ccco2)cc1,-1.0,43.8,75.1*,5.0,5.1,54.4*,-10.1,-16.1
O=C(COC(=O)c1ccc(Cl)c(S(=O)(=O)N2CCCC2)c1)NCc1ccccc1,7.4,11.7,50.2*,9.7,4.8,40.9*,-4.0,-0.7
CCc1oc2ccccc2c1C(=O)CCN1CCCCC1,-0.6,3.0,57.5*,1.4,-0.7,13.9,-2.1,·
CC1O[C@@H](OC2C(COC3OC(CO)C(O)[C@H](O)C3O)OC(OC3CC[C@]4(C)C(CC[C@@]5(C)[C@@H]4CC=C4[C@@H]6CC(C)(C)CC[C@]6(CO)C(O)C[C@]45C)C3(C)C)C(O)C2O)C(O)C(O)C1O (stereo partly specified),8.1,-1.3,54.8*,3.2,9.9,24.6,-8.7,·
CCCSC1=N/C(=C\c2ccc([N+](=O)[O-])o2)C(=O)S1,45.1,93.4*,60.0*,30.7,61.8*,71.8*,-16.7,11.3*
CN1CC[C@@H]2C(=O)N3CCc4ccc(-c5ccc6c(c5)OCO6)cc4[C@@H]3C[C@@H]21,1.3,-5.6,-8.3,0.5,6.2,·,·,·
COC(=O)c1ccc(NC(=S)N2CCC(C(N)=O)CC2)cc1,0.6,0.1,68.3*,10.0,3.1,-6.2,-7.3,·
C(=C\n1nnc2ccccc21)/c1ccccn1,-0.7,6.0,-2.3,2.4,-21.7,·,·,·
CSc1ccccc1NC(=O)c1cc2c(=O)n3ccccc3nc2s1,0.9,3.3,-6.0,1.1,-2.5,·,·,·
C[C@@H]1CCCCO[C@H](CN(C)S(=O)(=O)c2cccs2)[C@@H](C)CN([C@H](C)CO)C(=O)c2cc(NC(=O)C3CCCCC3)ccc2O1,-1.2,-3.9,·,-1.1,8.8,·,·,·
CC1CCCCC12NC(=O)N(CC(=O)Nc1cccnc1)C2=O (stereo unspecified),-0.5,0.9,·,-2.4,-0.7,·,·,·
O=C(Nc1nc2ccccc2s1)c1ccc(Cl)s1,-0.6,0.0,-12.2,-1.7,2.0,·,·,·
COc1ccc(NS(=O)(=O)c2cccc(C(=O)NN=Cc3cc(Br)c(O)c(Br)c3)c2)cc1,6.9,-2.7,-15.3,3.2,-1.5,·,·,·
